Key:
Assay type in all cases: functional, cell-based
[1] = system: B16; experiment: Cytotoxicity that caused a 50% reduction in absorbance at 490 nm in B16 mouse melanoma cells using MTS assay.
Outline: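 Compounds taken from 100 mM DMSO stocks and diluted in culture medium. Cells seeded at 4×10^3 per well and exposed to 0.78–100 μM. A 1% DMSO control was run in parallel. MTS reagent added after 72 h and formazan read at 490 nm. EC50 is the concentration giving 50% absorbance reduction versus untreated cells.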

[2] = Cytotoxicity that caused a 50% reduction in absorbance at 490 nm in normal human fibroblast (NHF) cells using MTS assay.
Outline: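 Normal human dermal fibroblasts were cultivated in FGM medium and seeded at 4×10^3 cells per well. Exposure was 0.78–100 μM, diluted in medium from 100 mM DMSO stocks, with a 1% DMSO control. Formazan absorbance at 490 nm was measured by MTS after 72 h. EC50 is the concentration halving absorbance relative to untreated cells.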

[3] = Cytotoxicity that caused a 50% reduction in absorbance at 490 nm in human prostate cancer HTB-81 cells using MTS assay.
Outline: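 DU-145 (HTB-81) prostate cancer cells were grown in MEM with 10% fetal bovine serum and 2 mM L-glutamine. They were plated at 4×10^3 per well and treated at 0.78–100 μM from 100 mM DMSO stocks diluted in medium, with a 1% DMSO control. MTS read at 490 nm after 72 h. EC50 is the 50% absorbance drop versus untreated cells.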

Nc1ncnc2c1c(=O)ccn2[C@@H]1O[C@H](CO)[C@@H](O)[C@H]1O (stereo in doubt; 1b)
EC50 ([1]; b16): 0.06 µM
EC50 [2]: 0.08 µM
EC50 ([3]; htb-81): 0.06 µM

Nc1ncnc2c1c(=O)ccn2[C@@H]1OC(CO)(CO)[C@@H](O)[C@H]1O
EC50 ([1]; Mus musculus, B16): > 100 µM
EC50 ([2]; Homo sapiens): > 100 µM
EC50 ([3]; Homo sapiens, HTB-81): > 100 µM

C[C@]1(O)C(n2ccc(=O)c3c(N)ncnc32)O[C@H](CO)[C@H]1O (stereo partly specified)
EC50 ([1]; Mus musculus, B16): 85.5 µM
EC50 ([2]; Homo sapiens): > 100 µM
EC50 ([3]; Homo sapiens, HTB-81): 46.7 µM

Nc1ncnc2c1c(=O)ccn2[C@@H]1O[C@H](CO)C[C@H]1O
EC50 ([1]; Mus musculus, B16): 19 µM
EC50 ([2]; Homo sapiens): 9.5 µM
EC50 ([3]; Homo sapiens, HTB-81): 2.6 µM

C[C@]1(CO)OC(n2ccc(=O)c3c(N)ncnc32)[C@H](O)[C@@H]1O (stereo partly specified)
EC50 ([1]; Mus musculus, B16): 55.5 µM
EC50 ([2]; Homo sapiens): 29.9 µM
EC50 ([3]; Homo sapiens, HTB-81): 19.7 µM

Nc1ncnc2nccc(O)c12
EC50 ([1]; Mus musculus, B16): > 100 µM
EC50 ([2]; Homo sapiens): > 100 µM
EC50 ([3]; Homo sapiens, HTB-81): > 100 µM

COc1cccc2c1C(=O)c1c(O)c3c(c(O)c1C2=O)C[C@@](O)(C(C)=O)C[C@@H]3O[C@H]1C[C@H](N)[C@H](O)[C@H](C)O1 [DAUNORUBICIN]
EC50 ([1]; Mus musculus, B16): 0.16 µM
EC50 ([2]; Homo sapiens): 0.22 µM
EC50 ([3]; Homo sapiens, HTB-81): 0.058 µM

CC[C@]1(CO)OC(n2ccc(=O)c3c(N)ncnc32)[C@H](O)[C@@H]1O (stereo partly specified)
EC50 ([1]; Mus musculus, B16): 96 µM
EC50 ([2]; Homo sapiens): 65.1 µM
EC50 ([3]; Homo sapiens, HTB-81): 36.7 µM

Nc1ncnc2c1c(=O)ccn2[C@H]1C[C@H](O)[C@@H](CO)O1
EC50 ([1]; Mus musculus, B16): 11.3 µM
EC50 ([2]; Homo sapiens): 5 µM
EC50 ([3]; Homo sapiens, HTB-81): 3.9 µM

C[C@@]1(O)[C@@H](CO)OC(n2ccc(=O)c3c(N)ncnc32)[C@@H]1O (stereo partly specified)
EC50 ([1]; Mus musculus, B16): 31.6 µM
EC50 ([2]; Homo sapiens): 10.4 µM
EC50 ([3]; Homo sapiens, HTB-81): 4.44 µM

Nc1ncnc2c1c(=O)ccn2[C@H]1C[C@@H](O)[C@@H](CO)O1
EC50 ([1]; Mus musculus, B16): 68.9 µM
EC50 ([2]; Homo sapiens): 38.9 µM
EC50 ([3]; Homo sapiens, HTB-81): 26.6 µM

CC[C@@H](O)[C@H]1O[C@@H](n2ccc(=O)c3c(N)ncnc32)[C@H](O)[C@@H]1O.CC[C@H](O)[C@H]1O[C@@H](n2ccc(=O)c3c(N)ncnc32)[C@H](O)[C@@H]1O (mixture of isomers)
EC50 ([1]; Mus musculus, B16): 16.3 µM
EC50 ([2]; Homo sapiens): 18.9 µM
EC50 ([3]; Homo sapiens, HTB-81): 17.3 µM

N=c1ncn(C2OC(CO)[C@@H](O)[C@@H]2O)c2nccc(O)c12 (stereo partly specified)
EC50 ([1]; Mus musculus, B16): > 100 µM
EC50 ([2]; Homo sapiens): > 100 µM
EC50 ([3]; Homo sapiens, HTB-81): > 100 µM

C#C[C@]1(O)[C@@H](CO)OC(n2ccc(=O)c3c(N)ncnc32)[C@@H]1O (stereo partly specified)
EC50 ([1]; Mus musculus, B16): > 100 µM
EC50 ([2]; Homo sapiens): > 100 µM
EC50 ([3]; Homo sapiens, HTB-81): > 100 µM

C#C[C@@H](O)[C@H]1O[C@@H](n2ccc(=O)c3c(N)ncnc32)[C@H](O)[C@@H]1O.C#C[C@H](O)[C@H]1O[C@@H](n2ccc(=O)c3c(N)ncnc32)[C@H](O)[C@@H]1O (mixture of isomers)
EC50 ([1]; Mus musculus, B16): 17.2 µM
EC50 ([2]; Homo sapiens): 15.3 µM
EC50 ([3]; Homo sapiens, HTB-81): 6.1 µM

Nc1ncnc2c1c(=O)ccn2C1CCC(CO)O1 (stereo unspecified)
EC50 ([1]; Mus musculus, B16): 47.1 µM
EC50 ([2]; Homo sapiens): 60.5 µM
EC50 ([3]; Homo sapiens, HTB-81): 43.3 µM

C=CC[C@@H](O)[C@H]1OC(n2ccc(=O)c3c(N)ncnc32)[C@H](O)[C@@H]1O (stereo partly specified)
EC50 ([1]; Mus musculus, B16): 66.3 µM
EC50 ([2]; Homo sapiens): 72 µM
EC50 ([3]; Homo sapiens, HTB-81): 35.3 µM

Nc1ncnc2c1c(=O)ccn2C1O[C@H](CO)[C@H](O)[C@H]1O (stereo partly specified)
EC50 ([1]; Mus musculus, B16): 5.9 µM
EC50 ([2]; Homo sapiens): 20.7 µM
EC50 ([3]; Homo sapiens, HTB-81): 0.73 µM

C=C[C@]1(CO)OC(n2ccc(=O)c3c(N)ncnc32)[C@H](O)[C@@H]1O (stereo partly specified)
EC50 ([1]; Mus musculus, B16): 99.7 µM
EC50 ([2]; Homo sapiens): 76.8 µM
EC50 ([3]; Homo sapiens, HTB-81): 34.2 µM

C#C[C@@]1(O)[C@@H](CO)OC(n2ccc(=O)c3c(N)ncnc32)[C@@H]1O (stereo partly specified)
EC50 ([1]; Mus musculus, B16): 2.48 µM
EC50 ([2]; Homo sapiens): 6.45 µM
EC50 ([3]; Homo sapiens, HTB-81): 0.68 µM

C=C1[C@H](n2ccc(=O)c3c(N)ncnc32)O[C@H](CO)[C@H]1O
EC50 ([1]; Mus musculus, B16): > 100 µM
EC50 ([2]; Homo sapiens): > 100 µM
EC50 ([3]; Homo sapiens, HTB-81): > 100 µM

N#Cc1cn([C@@H]2O[C@H](CO)[C@@H](O)[C@H]2O)c2ncnc(N)c12 [TOYOCAMYCIN]
EC50 ([1]; Mus musculus, B16): 0.005 µM
EC50 ([2]; Homo sapiens): 0.004 µM
EC50 ([3]; Homo sapiens, HTB-81): 0.012 µM

Nc1ncnc2c1c(=O)ccn2C1O[C@H](CO)[C@@H](O)[C@@H]1O (stereo partly specified)
EC50 ([1]; Mus musculus, B16): 33.2 µM
EC50 ([2]; Homo sapiens): 23.2 µM
EC50 ([3]; Homo sapiens, HTB-81): 21.9 µM

Nc1ncnc2c1c(=O)ccn2[C@@H]1O[C@H](CO)[C@@H](O)[C@H]1O (stereo in doubt; 1b-L)
EC50 ([1]; b16): > 100 µM
EC50 [2]: > 100 µM
EC50 ([3]; htb-81): > 100 µM

C=C1[C@@H](O)[C@H](n2ccc(=O)c3c(N)ncnc32)O[C@@H]1CO
EC50 ([1]; Mus musculus, B16): 60.5 µM
EC50 ([2]; Homo sapiens): 41.1 µM
EC50 ([3]; Homo sapiens, HTB-81): 31.1 µM

C[C@@H](O)[C@H]1O[C@@H](n2ccc(=O)c3c(N)ncnc32)[C@H](O)[C@@H]1O.C[C@H](O)[C@H]1O[C@@H](n2ccc(=O)c3c(N)ncnc32)[C@H](O)[C@@H]1O
EC50 ([1]; Mus musculus, B16): 18.3 µM
EC50 ([2]; Homo sapiens): 16.5 µM
EC50 ([3]; Homo sapiens, HTB-81): 10 µM

N=c1ncn(C2O[C@H](CO)[C@@H](O)[C@H]2O)c2nccc(O)c12 (stereo partly specified)
EC50 ([2]; Homo sapiens): 7.3 µM
EC50 ([3]; Homo sapiens, HTB-81): 7.3 µM

CCC[C@@H](O)[C@H]1OC(n2ccc(=O)c3c(N)ncnc32)[C@H](O)[C@@H]1O (stereo partly specified)
EC50 ([1]; Mus musculus, B16): 51.6 µM
EC50 ([2]; Homo sapiens): 41.1 µM
EC50 ([3]; Homo sapiens, HTB-81): 20.4 µM

C#C[C@]1(O)C(n2ccc(=O)c3c(N)ncnc32)O[C@H](CO)[C@H]1O (stereo partly specified)
EC50 ([1]; Mus musculus, B16): 81 µM
EC50 ([2]; Homo sapiens): 65.1 µM
EC50 ([3]; Homo sapiens, HTB-81): 29.3 µM

From ChEMBL document CHEMBL1133679, “Synthesis and cytotoxicity of 4-amino-5-oxopyrido[2,3-d]pyrimidine nucleosides” (J Med Chem, 2000)
